According to PubChem BioAssay:
A number with no mark means an inactive call. Results filed as inconclusive are left out. Calls of active or inactive are those of the source.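 How the source made its calls, unless noted: active means growth inhibition above 25% in both replicates, a cutoff set 3 SD above the mean; inconclusive means above 25% in only one replicate; inactive means the rest.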

What was measured:
[1] = S. cerevisiae growth inhibition in permissive medium (OD615), pilot counter-assay for S. cerevisiae lifespan shortening project, permissive growth control (AID 705); conditions: OD615, 24 h, at 10 µM, stronger effect = higher value
In short: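 Material: engineered DeaD yeast; Compound: one dose 10 µM, DMSO 0.25% final; Detection: absorbance (optical density) at 615 nm; Buffer or medium: permissive raffinose/galactose medium; Timing: 24 h exposure, 30 °C.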

[2] = S. cerevisiae growth inhibition in restrictive medium, OD615, pilot screen, restrictive growth control, yeast lifespan reduction project (AID 706;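 active means growth inhibition above a set limit, 3 SD over mean compound inhibition, in both replicates, cut at about 43% in these data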;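 further: modified DeaD lifespan yeast strain shifted to restrictive glucose medium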); conditions: OD615, 48 h, at 10 µM, stronger effect = higher value
In short: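 Buffer or medium: restrictive glucose medium (CSMM-D); test system: modified S. cerevisiae; doses: single dose of 10 µM compound final, 0.25% DMSO; schedule: 48 h compound exposure at 30 °C; detection: absorbance (optical density) measured at 615 nm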

[3] = doxorubicin toxicity protection in MRP-1 cells – H69AR cells, CellTiter-Glo, duplicate, MRP-1 activator project, pilot screen (AID 807;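 active means viability increase at or above a cutoff of the median across tested compounds plus 3 SD, cut at about 8.5% in these data, passing the limit was not always enough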;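 further: compound pretreatment 18-22 h then 72 h combined with doxorubicin; 0% = doxorubicin alone and 100% = vehicle without doxorubicin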); conditions: H69AR viability with doxorubicin, CellTiter-Glo luminescence; at 10 µM; stronger effect = higher value
[4] = viability of HCT116 without oncogenic beta-catenin – human colon tumor cells, pilot screen (AID 823;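 active means cell viability at or below a set limit in both duplicate runs, the limit being the all-compound median minus 4 SD, cut at about 23% in these data, passing the limit was not always enough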;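 further: 0% = wells killed by 20 µM Hyamine and 100% = untreated DMSO cell wells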); conditions: HCT116 beta-catenin knockout viability, CellTiter-Glo, 60 h; at 10 µM; stronger effect = lower value
[5] = viability of PTEN-null HCT116 cells – cell-based, HCT116 clonal line, CellTiter-Glo, pilot screen (AID 824;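 active means viability at or below 27.92% in each of two runs, the all-compound median minus 4 SD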;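 further: 0% = 20 µM Hyamine control and 100% = vehicle cell control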); conditions: HCT116 PTEN-deleted viability, 60 h, at 10 µM, stronger effect = lower value
[6] = RAM pathway blockade in budding yeast – dse1pr::URA3 reporter, 5-FOA selection, pilot screen (AID 869;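 active means inhibition over a set limit, the all-compound mean plus 3 SD, in both replicate runs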;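 further: 0% = DMSO wells with no growth and 100% = 10 µM 1-NA-PP1 with full growth; RAM network block rescues cells from 5-FOA so hits raise OD615 growth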); conditions: S. cerevisiae dse1pr::URA3 5-FOA growth, OD615, 2 d; at 10 µM; stronger effect = higher value; strain carries analog-sensitive mutant Cbk1 kinase
[7] = RAM signaling pathway blockade in yeast – S. cerevisiae, Pdr1DBD-CYC8 efflux-inhibited sensitized strain, primary screen (AID 1298;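 active means RAM network inhibition above 8.4% in each of two replicates, 3 SD over the compound average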;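 further: 0% = DMSO untreated cells without growth and 100% = 10 µM 1-NA-PP1 full growth; higher means more yeast growth rescued from 5-FOA killing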); conditions: S. cerevisiae cbk1-as DSE1-URA3 strain, 5-FOA growth OD615, 2 d; at 50 µM; stronger effect = higher value

| Structure (SMILES) | growth inhibition [1] | growth inhibition [2] | viability increase [3] | viability [4] | viability [5] | inhibition [6] | RAM network inhibition [7] |
| --- | --- | --- | --- | --- | --- | --- | --- |
| CCc1ccc(C2CC(c3ccccc3Cl)Nc3nc(N)nn32)cc1 (stereo unspecified) | 8.37% | 26.1% | -2.66% | 95% | 80.7% | 0.86% | 8.56% |
| FC(F)(F)c1cccc(-c2ccc(-c3csnn3)o2)c1 | -0.85% | 6.13% | -0.47% | 82.2% | 83.6% | 1.4% | 9.48% |
| Cc1ccc(-c2nc(CS(=O)CC(=O)NCCCN3CC(C)CC(C)C3)c(C)o2)cc1 (stereo unspecified) | -14.2% | -13.2% | -4.27% | 77.5% | 79.1% | 0.255% | 2.65% |
| COc1ccc(C2C(C(=O)N3CCCCC3)c3ccccc3C(=O)N2C)cc1 (stereo unspecified) | -2.93% | -8.27% | -2.9% | 92.3% | 91.2% | 0.375% | 2.69% |
| Oc1c(C(c2ccccc2)N2CCN(Cc3ccccc3)CC2)sc2ncnn12 (stereo unspecified) | -6.68% | -5.08% | 1.62% | 89.7% | 84.7% | 1.79% | 0.68% |
| CCOC(=O)CSc1nc2ccccc2c(=O)[nH]1 | -13.4% | -17.3% | -0.36% | 105% | 100% | 1.74% | 3.03% |
| COc1cccc(N2C(=O)C3CCCN3C2c2ccc(Cl)cc2)c1 (stereo unspecified) | 3.31% | 17.5% | -2.51% | 95.2% | 87% | 1.21% | 2.53% |
| CCc1ccc(C2CC(c3ccc(C)cc3)Nc3nc(N)nn32)cc1 (stereo unspecified) | -5.94% | -9.54% | 2.61% | 106% | 93.6% | 2.66% | 8.09% |
| CC(C)C(C(=O)NC(C)(C)C)N1C(=O)c2ccccc2C1=O (stereo unspecified) | -7.04% | 0.73% | 0.34% | 101% | 101% | -0.63% | 12.4% |
| COc1ccc(-n2c(Cc3cc(=O)[nH]c(=O)[nH]3)nnc2SCC(=O)Nc2ccccc2)cc1 | 5.82% | 3.9% | 0.25% | 105% | 98.7% | 0.48% | 2.13% |
| COc1ccc(-c2nc(CS(=O)CC(=O)NCCC3=CCCCC3)c(C)o2)cc1 (stereo unspecified) | 0.225% | 9.63% | -4.36% | 77.1% | 79.6% | 0.475% | 3.02% |
| O=C(NCc1ccco1)Nc1ccc(Br)cc1 | 3.96% | 5.27% | -2.7% | 95.7% | 97.7% | 1.09% | 5.07% |
| Cn1c(=O)c2c(nc(NC3CCCCC3)n2Cc2ccccc2)n(C)c1=O | -0.82% | 4.89% | -3.11% | 78.9% | 75.5% | 2.92% | 3.48% |
| Cc1cccc(N2C(=O)SC(N(CC(=O)O)c3cccc(C)c3)C2=O)c1 (stereo unspecified) | -12.5% | 15.6% | -3.96% | 103% | 99.1% | 1.24% | 5.06% |
| CCCC(C(=O)N1CCOCC1)N1C(=O)C2C3C=CC(C3)C2C1=O (stereo unspecified) | -8.63% | 3.61% | 0.84% | 99% | 99% | 0.215% | -0.83% |
| O=C(O)CSCC(=O)c1ccccc1 | -6.96% | -1.74% | 0.58% | 107% | 101% | 1.15% | -0.89% |
| CCOc1ccc(-c2nnc3ccc(SCC(=O)N4CCCCC4)nn23)cc1 | -0.225% | 9.67% | -4.24% | 110% | 101% | 2.06% | 1.25% |
| Cn1ccnc1SC(=O)N1c2ccccc2Sc2ccccc21 | 0.525% | 0.605% | -0.9% | 88.8% | 91.4% | 1.25% | 3.37% |
| CCCC(=O)C1C(=O)CC(C)(C)C(c2cc(C)no2)C1=O (stereo unspecified) | -22.4% | -12.9% | 0.5% | 103% | 98.7% | -0.1% | -1.09% |
| c1ccc(COc2nsnc2N2CCOCC2)cc1 | 6.21% | 13.8% | -1.67% | 107% | 86.5% | 0.145% | 1.41% |
| COc1ccccc1NC(=O)c1c(NC(=O)c2ccco2)sc2c1CCC2 | -9.49% | -18.1% | -2.92% | 80.2% | 72% | 2.31% | 2.6% |
| Nc1c(Br)cc(Br)c(N2CCCC2=O)c1Br | -6.31% | -7.93% | -2.68% | 92.6% | 92.7% | 1.68% | 0.63% |
| O=C(C1CCN(S(=O)(=O)c2cccc3cccnc23)CC1)N1CCN(C2CCCC2)CC1 | -9.46% | 7.92% | -1.82% | 94.3% | 99.2% | 0.96% | 0.11% |
| COc1cccc(OCCn2c(C)c(/C=N/n3cnnc3)c3ccccc32)c1 | 4.55% | 1.59% | -2.88% | 99.3% | 87% | 2.11% | 7.39% |

| Structure (SMILES) | growth inhibition [1] | growth inhibition [2] | viability increase [3] | viability [4] | viability [5] | inhibition [6] | RAM network inhibition [7] |
| --- | --- | --- | --- | --- | --- | --- | --- |
| COc1ccc(CNc2ccc3cn[nH]c3c2)c(OC)c1OC | -1.74% | 1.43% | -2.25% | 74.7% | 79.7% | -0.465% | 9.01% |
| CCNC(=O)c1c(C)nc2ccccn12 | 3.27% | -7.95% | -3.03% | 101% | 91% | -0.1% | 0.67% |
| CCN1c2ccccc2NC2N=C(OC)C(c3ccccc3)C21 (stereo unspecified) | -38.2% | 7.12% | -8.25% | 3.31% (active) | 2.97% (active) | 2.47% | 3.8% |
| Cc1cc(NC(=O)NC2(C(F)(F)F)Oc3ccc(Cl)cc3O2)no1 (stereo unspecified) | -3.33% | -23% | -5.78% | 32.6% | 42.5% | 3.26% | 7.87% |
| COc1ccccc1CC1(C)NC(=O)N(CC(=O)N2CC(C)OC(C)C2)C1=O (stereo unspecified) | -25.5% | -15% | -0.71% | 95.5% | 97.9% | 1.68% | 1.34% |
| CN(Cc1ccccc1)c1nc2c(c(=O)n(C)c(=O)n2C)n1CCSc1ncccn1 | -11.7% | -3.17% | -2.71% | 93.8% | 87.1% | 1.42% | 3.63% |
| COc1cccc(-n2c(Cc3cc(=O)[nH]c(=O)[nH]3)nnc2SCC(=O)N2CCCCC2)c1 | -2.5% | -0.925% | -1.49% | 112% | 96.8% | 1.77% | 5.28% |
| CCOC(=O)N1CCN(CC(=O)Nc2cc3c(cc2C(C)=O)OCO3)CC1 | 2.37% | 13% | -3.17% | 94.2% | 98.9% | 0.555% | 2.4% |
| CCOc1ccccc1Nc1nnc(C)c(=O)[nH]1 | -5.5% | 5.76% | -0.35% | 105% | 99.3% | 0.56% | 3.65% |
| C=CCOn1c(=O)c(C)[n+]([O-])c2ccccc21 | -11.6% | -14.3% | -0.5% | 105% | 98.2% | -0.085% | 5.63% |
| O=C(CCCCCn1c(=O)[nH]c2ccsc2c1=O)N1CCN(C2CCCCC2)CC1 | -5.63% | -0.345% | -1.81% | 95.3% | 92.3% | 1.38% | 3% |
| Cc1ccc(CN2CCNC(=O)C2CC(=O)O)o1 (stereo unspecified) | -8.29% | 2.8% | -0.83% | 105% | 104% | 1.5% | 2.4% |
| CC(/C=C/c1ccccc1)=N/O | -2.33% | 2.71% | 0.26% | 98.3% | 106% | -0.595% | 4.55% |
| Cc1nc(Cc2nnc(SCc3nc(N)nc(Nc4ccccc4C)n3)o2)cs1 | -3.24% | 20.5% | -1.28% | 98.7% | 97.5% | 0.85% | 5.96% |
| COC(=O)c1cc(OC)c(OC)cc1NC(=O)c1c(-c2ccccc2Cl)noc1C | 5.77% | -2.39% | -5.69% | 66.3% | 60.2% | 1.68% | 4.85% |
| CC(=O)c1cccc(NC(=O)Cn2cc3c(n2)CCCC3)c1 | -3.74% | -0.095% | -3.04% | 97.5% | 96.7% | 0.1% | 2.14% |
| CCOC(=O)C(CCOc1cccc(CC)c1)C(=O)OCC | 4.28% | -17.2% | -2.61% | 89.5% | 87% | -0.12% | 2.13% |
| CC(C)c1ccc2c(c1)C(=O)NC(C)(C)C2 | -8.81% | -11.3% | -2.07% | 116% | 97.8% | 1.88% | 4.27% |
| CSc1cccc(NC(=O)CN(c2ccc(C)cc2C)S(C)(=O)=O)c1 | -12.5% | -9.39% | -1.07% | 76.8% | 67.8% | 1.02% | 2.43% |
| CC1=C(C(=O)OC2CCCCCCC2)C(c2cccc(O)c2)NC(=O)N1 (stereo unspecified) | -1.81% | 0.17% | 4.53% | 65.2% | 65.6% | 0.63% | 0.89% |
| Cc1c(C(=O)NCc2cccnc2)oc2ccc(S(=O)(=O)N3CC(C)CC(C)C3)cc12 (stereo unspecified) | -3.33% | 16.4% | -4.52% | 93% | 87.1% | 1.87% | 2.77% |
| O=C(c1cc2ccccn2n1)N1CCN(c2ccccn2)CC1 | -2.62% | 7.25% | 2.16% | 103% | 106% | 0.94% | 4.4% |
| CCN1C(=O)c2ccccc2Sc2ccc(C(=O)NCCN3CCOCC3)cc21 | -6.92% | -7.4% | -0.43% | 110% | 101% | -0.985% | 2.02% |
| O=C(c1ccco1)N1CCN(C(=O)c2oc(=O)c3ccccc3c2-c2ccccc2)CC1 | -6.24% | -4.58% | -1.47% | 105% | 98.5% | 0.68% | 3.83% |
